Experimental data from ChEMBL document CHEMBL4402513, “Bio-Inspired Dual-Selective BCL-2/c-MYC G-Quadruplex Binders: Design, Synthesis, and Anticancer Activity of Drug-like Imidazo[2,1-i]purine Derivatives” (J Med Chem, 2020).
Calls of active or inactive are those of the source. The rule behind the calls is not given here.

Experiments:
[1] = system: Quadruplex DNA; test: Binding affinity to synthetic BCL2 G4 quadruplex DNA assessed as change in melting temperature at 10 molar equiv to DNA measured after 10 mins by circular dichroism melting analysis; format: nucleic-acid assay
Outline: (§1)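 CD melting of folded DNA (G4 10 µM, duplex 15 µM) in 20 mM KCl, 5 mM KH2PO4 (pH 7.0), without and with 10 molar equivalents of ligand. Tm was taken from curve fitting, and ΔTm = Tm(DNA+ligand) − Tm(DNA). Runs were done in triplicate and averaged.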

[2] = system: Quadruplex DNA; test: Binding affinity to synthetic c-MYC G4 quadruplex DNA assessed as change in melting temperature at 10 molar equiv to DNA measured after 10 mins by circular dichroism melting analysis; format: nucleic-acid assay; outline: as §1
[3] = system: Quadruplex DNA; test: Binding affinity to synthetic c-KIT1 G4 quadruplex DNA assessed as change in melting temperature at 10 molar equiv to DNA measured after 10 mins by circular dichroism melting analysis; format: nucleic-acid assay; outline: as §1
[4] = system: Quadruplex DNA; test: Binding affinity to human telomeric 23 G4 quadruplex DNA assessed as change in melting temperature at 10 molar equiv to DNA measured after 10 mins by circular dichroism melting analysis; format: nucleic-acid assay; outline: as §1
[5] = Binding affinity to synthetic 20-mer hairpin duplex DNA assessed as change in melting temperature at 10 molar equiv to DNA measured after 10 mins by circular dichroism melting analysis; outline: as §1
[6] = system: Quadruplex DNA; test: Binding affinity to synthetic BCL2 G4 quadruplex DNA assessed as change in chiral structure at 10 molar equiv to DNA measured after 10 mins by circular dichroism spectroscopic analysis; format: nucleic-acid assay
Outline: (§2)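 CD spectra of annealed DNA in 20 mM KCl, 5 mM KH2PO4 (pH 7.0). G4 DNAs were at 10 µM and duplex at 15 µM. Ligand (10 mM DMSO stock) was added at 10 molar equivalents. Spectra were recorded 10 min after addition at 20 °C over 230–360 nm, averaged over three scans and baseline corrected.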

[7] = system: Quadruplex DNA; test: Binding affinity to synthetic c-MYC G4 quadruplex DNA assessed as change in chiral structure at 10 molar equiv to DNA measured after 10 mins by circular dichroism spectroscopic analysis; format: nucleic-acid assay; outline: as §2
[8] = system: Quadruplex DNA; test: Binding affinity to synthetic c-KIT1 G4 quadruplex DNA assessed as change in chiral structure at 10 molar equiv to DNA measured after 10 mins by circular dichroism spectroscopic analysis; format: nucleic-acid assay; outline: as §2
[9] = system: Quadruplex DNA; test: Binding affinity to human telomeric 23 G4 quadruplex DNA assessed as change in chiral structure at 10 molar equiv to DNA measured after 10 mins by circular dichroism spectroscopic analysis; format: nucleic-acid assay; outline: as §2
[10] = Binding affinity to synthetic 20-mer hairpin duplex DNA assessed as change in chiral structure at 10 molar equiv to DNA measured after 10 mins by circular dichroism spectroscopic analysis; outline: as §2
[11] = system: Jurkat; test: Induction of apoptosis in human Jurkat cells assessed as viable cells at 25 uM measured after 48 hrs by Annexin V-FITC/propidium iodide staining based flow cytometry (reference value: 97%); format: functional; conditions: read-out: Activity
[12] = system: Jurkat; test: Induction of apoptosis in human Jurkat cells assessed as early apoptotic cells at 25 uM measured after 48 hrs by Annexin V-FITC/propidium iodide staining based flow cytometry (reference value: 0.3%); format: functional
[13] = system: Jurkat; test: Induction of apoptosis in human Jurkat cells assessed as late apoptotic cells at 25 uM measured after 48 hrs by Annexin V-FITC/propidium iodide staining based flow cytometry (reference value: 1.4%); format: functional
[14] = system: Jurkat; test: Down regulation of c-MYC mRNA expression in human Jurkat cells at 25 uM measured after 24 hrs by RT-qPCR analysis relative to control; format: functional
Outline: (§3)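 Jurkat cells were treated 24 h at 25 µM, and total RNA was extracted with TRI Reagent. 0.5 µg RNA was reverse transcribed with MMLV RT and random primers (22 °C 10 min, 42 °C 60 min). SYBR qPCR ran 40 cycles (95/59/72 °C) in duplicate with GAPDH as reference. Relative expression was calculated by the […] method from at least three independent experiments.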

[15] = system: Jurkat; test: Down regulation of c-MYC expression in human Jurkat cells at 25 uM measured after 24 hrs by Western blot analysis relative to control; format: functional
Outline: (§4)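 Jurkat cells treated 24 h at 25 µM were lysed in 50 mM Hepes pH 7.4, 50 mM NaCl, 1% Triton with protease inhibitors. Protein was quantified by Bradford and run on 10% SDS-PAGE to nitrocellulose. Blots were probed with anti-Bcl-2, anti-c-Myc and anti-β-actin and detected by ECL. Densitometry was normalised to β-actin and expressed as % of control; three independent experiments.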

[16] = system: Jurkat; test: Down regulation of BCL2 expression in human Jurkat cells at 25 uM measured after 24 hrs by Western blot analysis relative to control; format: functional; outline: as §4
[17] = system: Jurkat; test: Cytotoxicity against human Jurkat cells assessed as reduction in cell viability at 50 uM measured after 48 hrs by combined MTT and trypan blue staining based cell counting assay; format: functional
Outline: (§5)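 Cells were seeded at 10^4/well (HDF 10^3), grown 24 h, then treated 48 h at 5–100 µM in 0.5% v/v DMSO. Read-outs were MTT (1 h, 37 °C, absorbance 550 nm; Jurkat handled by centrifugation) combined with trypan blue live/dead counting into a survival index versus untreated cells. IC50 came from nonlinear regression, n = 6 per experiment ×3 (n = 18), mean ± SEM.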

[18] = system: Jurkat; test: Cytotoxicity against human Jurkat cells assessed as cell viability at 50 uM measured after 48 hrs by combined MTT and trypan blue staining based cell counting assay relative to control; format: functional; conditions: read-out: Activity; outline: as §5
[19] = system: Jurkat; test: Down regulation of BCL2 mRNA expression in human Jurkat cells at 25 uM measured after 24 hrs by RT-qPCR analysis relative to control; format: functional; outline: as §3

SMILES | ΔTm [1] [°C] | ΔTm [2] [°C] | ΔTm [3] [°C] | ΔTm [4] [°C] | ΔTm [5] [°C] | also measured
CC(C)(C)Nc1c(-c2ccc(N3CCOCC3)cc2)nc2c3ncn(CCN4CCCC4)c3ncn12 | 9.1 | 8.7 | 2.9 | 2.2 | 6 | –
CC(C)(C)Nc1c(-c2ccc(Cl)cc2)nc2c3ncn(CCN4CCOCC4)c3ncn12 | 2.1 | 1.6 | 1.1 | 0.3 | -0.5 | –
CC(C)(C)Nc1c(-c2ccc(Cl)cc2)nc2c3ncn(CCN4CCCC4)c3ncn12 | 4.5 | 6.4 | 2.3 | 2.3 | 1.9 | –
CN(C)CCCOc1ccccc1-c1nc2c3ncn(CCCN(C)C)c3ncn2c1NC(C)(C)C | 7.8 | > 25 | 4.5 | 5.7 | 3.5 | –
CC(C)(C)Nc1c(-c2ccccc2OCCN2CCOCC2)nc2c3ncn(CCN4CCOCC4)c3ncn12 | 1.9 | 1.9 | 0.8 | 0.1 | 1.2 | –
CN(C)CCCn1cnc2c1ncn1c(NC(C)(C)C)c(-c3ccc(N(C)C)cc3)nc21 | 16.9 | > 25 | 11.9 | 7.2 | – | –
CN(C)c1ccc(-c2nc3c4ncn(CCN5CCCC5)c4ncn3c2NC(C)(C)C)cc1 | 13.4 | 19.5 | 7.3 | 4.8 | 7.5 | –
CN(C)c1ccc(-c2nc3ccn(CCN4CCOCC4)c(=O)n3c2NC(C)(C)C)cc1 | – | – | – | – | – | Activity [6]: inactive; Activity [7]: inactive; Activity [8]: inactive; Activity [9]: inactive; Activity [10]: inactive; deltaTm [1]: inactive; deltaTm [2]: inactive; deltaTm [3]: inactive; deltaTm [4]: inactive; deltaTm [5]: inactive
CC(C)(C)Nc1c(-c2ccc(N3CCOCC3)cc2)nc2c3ncn(CCN4CCOCC4)c3ncn12 | 4.9 | 2.1 | 1.9 | 1 | 1.5 | viability at 25 µM [11]: 79%; Activity [12]: 8%; Activity [13]: 9%; Activity [14]: 27%; Activity [15]: Active; Activity [16]: Active; Activity [17]: Active
CC(C)(C)Nc1c(-c2ccccc2F)nc2c3ncn(CCN4CCCC4)c3ncn12 | 5 | 5.8 | 2.1 | 1.1 | 0.3 | –
CC(C)(C)Nc1c(-c2ccccc2OCCN2CCCC2)nc2c3ncn(CCN4CCCC4)c3ncn12 | 7.1 | 8.4 | 4.5 | 4.9 | 2.2 | –
CC(C)(C)Nc1c(-c2ccc(Cl)cc2)nc2[nH]c(=O)c3ncn(CCN4CCOCC4)c3n12 | – | – | – | – | – | Activity [6]: inactive; Activity [7]: inactive; Activity [8]: inactive; Activity [9]: inactive; Activity [10]: inactive; deltaTm [1]: inactive; deltaTm [2]: inactive; deltaTm [3]: inactive; deltaTm [4]: inactive; deltaTm [5]: inactive
CN(C)CCCn1cnc2c1ncn1c(NC(C)(C)C)c(-c3ccccc3F)nc21 | 8.2 | 11.5 | 2.6 | 1.2 | 0.2 | viability at 50 µM [18]: 60%; viability at 25 µM [11]: 16%; Activity [12]: 13%; Activity [13]: 68%; Activity [14]: 56%; Activity [19]: 43%; Activity [15]: Active; Activity [16]: Active
CC(C)(C)Nc1c(-c2ccccc2F)nc2c3ncn(CCN4CCOCC4)c3ncn12 | 2.6 | 1.9 | 1 | 0.7 | 0.5 | –
CN(C)CCCn1cnc2c1ncn1c(NC(C)(C)C)c(-c3ccc(N4CCOCC4)cc3)nc21 | 10.1 | 9.5 | 5.1 | 3.8 | 9.7 | –
CN(C)c1ccc(-c2nc3c4ncn(CCCN)c4ncn3c2NC(C)(C)C)cc1 | 1.7 | 1.1 | 1.4 | -0.1 | 0.5 | –
CN(C)c1ccc(-c2nc3c4ncn(CCCNC(=N)N)c4ncn3c2NC(C)(C)C)cc1 | 2.8 | 2.5 | 2.1 | 0.6 | 0.2 | –
CN(C)c1ccc(-c2nc3c4ncn(CCN5CCOCC5)c4ncn3c2NC(C)(C)C)cc1 | 9.2 | 7.2 | 5.2 | 2.4 | 1.9 | Activity [6]: inactive; Activity [7]: inactive; Activity [8]: inactive; Activity [9]: inactive; Activity [10]: inactive
